Data taken from ChEMBL document CHEMBL4346684, “Synthesis and structure-bactericidal activity relationships of non-ketolides: 9-Oxime clarithromycin 11,12-cyclic carbonate featured with three-to eight-atom-length spacers at 3-OH” (Eur J Med Chem, 2019).
≈ marks a conversion by molar mass, not a printed value. Calls of active or inactive are those of the source. No cut-off for these calls is given here.

Assays:
Streptococcus pyogenes [1] = experiment: Bactericidal activity against inducibly erythromycin resistant Streptococcus pyogenes 01-968 expressing i-ermA at 1XMIC incubated for 24 hrs by broth dilution method; assay type: functional, organism-based
Method in brief: (§1)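 Samples were taken at 1, 2, 4, 6, 8, 12 and 24 h, diluted and subcultured at 35 °C for 20–24 h. Colonies were counted and log CFU plotted against time; detection limit 300 CFU/mL.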

Staphylococcus aureus [2] = experiment: Ratio of MBC to MIC for inducibly erythromycin-resistant and methicillin resistant Staphylococcus aureus PU32 expressing i-ermA; assay type: functional
[3] = system: Staphylococcus epidermidis; experiment: Antimicrobial activity against Staphylococcus epidermidis E1 incubated in CAMHB medium for 20 hrs by two-fold microbroth dilution method; assay type: functional; details: E1, 20 h
Method in brief: (§2)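 Clinical isolates and ATCC strains, purified by plate activation and used fresh; inoculum about 5×10^5 CFU/ml final. Grown in CAMHB at 35 °C for 20 h.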

Streptococcus pneumoniae [4] = experiment: Antimicrobial activity against constitutively erythromycin resistant Streptococcus pneumoniae PU27 expressing c-erm incubated in CAMHB medium for 20 to 24 hrs by two-fold microbroth dilution method; assay type: functional
Method in brief: (§3)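 Purified fresh Streptococcus isolate at about 5×10^5 CFU/ml final in CAMHB with 5% horse serum, 35 °C for 20–24 h. […] Each run included ATCC strains and reference antibiotics as QC, plus an antibiotic-free growth control.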

Moraxella catarrhalis [5] = experiment: Ratio of MBC to MIC for erythromycin-susceptible Moraxella catarrhalis 13L332; assay type: functional
Moraxella catarrhalis [6] = experiment: Bactericidal activity against erythromycin-susceptible Moraxella catarrhalis 13L332 assessed as reduction in colony formation incubated in CAMHB medium for 20 hrs followed by 24 hrs subculturing in the medium without test compound; assay type: functional
Staphylococcus aureus [7] = experiment: Bactericidal activity against inducibly erythromycin-resistant and methicillin resistant Staphylococcus aureus PU32 expressing i-ermA assessed as reduction in colony formation incubated in CAMHB medium for 20 hrs followed by 24 hrs subculturing in the medium without test compound; assay type: functional
Streptococcus pyogenes [8] = experiment: Bactericidal activity against inducibly erythromycin resistant Streptococcus pyogenes 01-968 expressing i-ermA at 1XMIC incubated for 12 hrs by broth dilution method; assay type: functional, organism-based; method in brief: as §1
Staphylococcus aureus [9] = experiment: Antimicrobial activity against inducibly erythromycin resistant Staphylococcus aureus PU64 expressing i-ermA incubated in CAMHB medium for 20 hrs by two-fold microbroth dilution method; assay type: functional; details: PU64, 20 h
Method in brief: (§4)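 Purified fresh Staphylococcus isolate at about 5×10^5 CFU/ml final in CAMHB, 35 °C for 20 h. […] Each run included ATCC strains and reference antibiotics as QC, plus an antibiotic-free growth control.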

Streptococcus pneumoniae [10] = experiment: Bactericidal activity against erythromycin-susceptible Streptococcus pneumoniae ATCC 49619 assessed as reduction in colony formation incubated in CAMHB medium for 20 to 24 hrs followed by 24 hrs subculturing in the medium without test compound; assay type: functional
Moraxella catarrhalis [11] = experiment: Antimicrobial activity against erythromycin-susceptible Moraxella catarrhalis 13L332 incubated in CAMHB medium for 20 hrs by two-fold microbroth dilution method; assay type: functional; details: 13L332, 20 h; method in brief: as §2
Streptococcus pneumoniae [12] = experiment: Ratio of MBC to MIC for erythromycin-susceptible Streptococcus pneumoniae ATCC 49619; assay type: functional
Staphylococcus aureus [13] = experiment: Antimicrobial activity against inducibly erythromycin-resistant and methicillin resistant Staphylococcus aureus PU32 expressing i-ermA incubated in CAMHB medium for 20 hrs by two-fold microbroth dilution method; assay type: functional; details: PU32, 20 h
Method in brief: (§5)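 Purified fresh Staphylococcus isolate at about 5×10^5 CFU/ml final in CAMHB, 35 °C for 20 h. Each run included ATCC strains and reference antibiotics as QC, plus an antibiotic-free growth control.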

Streptococcus pyogenes [14] = experiment: Bactericidal activity against inducibly erythromycin resistant Streptococcus pyogenes 01-968 expressing i-ermA assessed as reduction in colony formation incubated in CAMHB medium for 20 to 24 hrs followed by 24 hrs subculturing in the medium without test compound; assay type: functional
Streptococcus pneumoniae [15] = experiment: Bactericidal activity against mef-encoded erythromycin resistant Streptococcus pneumoniae PU09 assessed as reduction in colony formation incubated in CAMHB medium for 20 to 24 hrs followed by 24 hrs subculturing in the medium without test compound; assay type: functional
Staphylococcus aureus [16] = experiment: Antimicrobial activity against constitutively erythromycin resistant and methicillin resistant Staphylococcus aureus PU20 expressing c-ermC incubated in CAMHB medium for 20 hrs by two-fold microbroth dilution method; assay type: functional; details: PU20, 20 h; method in brief: as §5
Staphylococcus aureus [17] = experiment: Antimicrobial activity against constitutively erythromycin resistant Staphylococcus aureus PU20 expressing c-ermC incubated in CAMHB medium for 20 hrs by two-fold microbroth dilution method; assay type: functional; details: PU20, 20 h; method in brief: as §4
Streptococcus pyogenes [18] = experiment: Antimicrobial activity against constitutively erythromycin resistant Streptococcus pyogenes A2 expressing c-erm incubated in CAMHB medium for 20 to 24 hrs by two-fold microbroth dilution method; assay type: functional; method in brief: as §3
Staphylococcus aureus [19] = experiment: Antimicrobial activity against inducibly erythromycin-resistant Staphylococcus aureus PU32 expressing i-ermA incubated in CAMHB medium for 20 hrs by two-fold microbroth dilution method; assay type: functional; details: PU32, 20 h; method in brief: as §4
Staphylococcus aureus [20] = experiment: Bactericidal activity against constitutively erythromycin resistant and methicillin-resistant Staphylococcus aureus PU20 expressing c-ermC assessed as reduction in colony formation incubated in CAMHB medium for 20 hrs followed by 24 hrs subculturing in the medium without test compound; assay type: functional
Streptococcus pneumoniae [21] = experiment: Bactericidal activity against mef-encoded erythromycin resistant Streptococcus pneumoniae PU09 at 1 to 16xMIC incubated for 1 to 24 hrs by broth dilution method; assay type: functional, organism-based; method in brief: as §1
Streptococcus pneumoniae [22] = experiment: Antimicrobial activity against mef-encoded erythromycin resistant Streptococcus pneumoniae PU09 incubated in CAMHB medium for 20 to 24 hrs by two-fold microbroth dilution method; assay type: functional
Streptococcus pneumoniae [23] = experiment: Bactericidal activity against erythromycin-susceptible Streptococcus pneumoniae ATCC 49619 assessed as log reduction in bacterial CFU at 1 to 16XMIC incubated for 1 to 24 hrs by broth dilution method; assay type: functional
Method in brief: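 Samples taken at 1, 2, 4, 6, 8, 12, 24 h, diluted and plated, colonies counted after 20-24 h at 35 °C; log CFU plotted against time. Detection limit 300 CFU/mL.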

Staphylococcus aureus [24] = experiment: Antimicrobial activity against erythromycin-susceptible Staphylococcus aureus ATCC 29213 incubated in CAMHB medium for 20 hrs by two-fold microbroth dilution method; assay type: functional; details: ATCC 29213, 20 h; method in brief: as §2
Streptococcus pneumoniae [25] = experiment: Ratio of MBC to MIC for mef-encoded erythromycin resistant Streptococcus pneumoniae PU09; assay type: functional
Streptococcus pyogenes [26] = experiment: Antimicrobial activity against inducibly erythromycin resistant Streptococcus pyogenes 01-968 expressing i-ermA incubated in CAMHB medium for 20 to 24 hrs by two-fold microbroth dilution method; assay type: functional
Streptococcus pyogenes [27] = experiment: Antimicrobial activity against erythromycin-susceptible Streptococcus pyogenes A3 incubated in CAMHB medium for 20 to 24 hrs by two-fold microbroth dilution method; assay type: functional
Streptococcus pyogenes [28] = experiment: Ratio of MBC to MIC for inducibly erythromycin resistant Streptococcus pyogenes 01-968 expressing i-ermA; assay type: functional
Streptococcus pneumoniae [29] = experiment: Antimicrobial activity against erythromycin-susceptible Streptococcus pneumoniae ATCC 49619 incubated in CAMHB medium for 20 to 24 hrs by two-fold microbroth dilution method; assay type: functional
Staphylococcus aureus [30] = experiment: Ratio of MBC to MIC for constitutively erythromycin resistant and methicillin-resistant Staphylococcus aureus PU20 expressing c-ermC; assay type: functional
Haemophilus influenzae [31] = experiment: Bactericidal activity against azithromycin-susceptible Haemophilus influenzae ATCC 49247 assessed as reduction in colony formation incubated in HTM broth medium for 20 to 24 hrs followed by 24 hrs subculturing in the medium without test compound; assay type: functional
Haemophilus influenzae [32] = experiment: Ratio of MBC to MIC for azithromycin-susceptible Haemophilus influenzae ATCC 49247; assay type: functional
Haemophilus influenzae [33] = experiment: Antimicrobial activity against azithromycin-susceptible Haemophilus influenzae ATCC 49247 incubated in HTM broth medium for 20 to 24 hrs by two-fold microbroth dilution method; assay type: functional

Row | Compound | Ratio (Staphylococcus aureus [2]) | Ratio (Moraxella catarrhalis [5]) | MBC (Moraxella catarrhalis [6]) [µg/mL] | MBC (Staphylococcus aureus [7]) [µg/mL] | MBC (Streptococcus pneumoniae [10]) [µg/mL] | MIC (Moraxella catarrhalis [11]) [µg/mL] | Ratio (Streptococcus pneumoniae [12]) | MIC (Staphylococcus aureus [13]) [µg/mL] | MBC (Streptococcus pyogenes [14]) [µg/mL] | MBC (Streptococcus pneumoniae [15]) [µg/mL] | MIC (Staphylococcus aureus [16]) [µg/mL] | MBC (Staphylococcus aureus [20]) [µg/mL] | MIC (Streptococcus pneumoniae [22]) [µg/mL] | Ratio (Streptococcus pneumoniae [25]) | MIC (Streptococcus pyogenes [26]) [µg/mL] | Ratio (Streptococcus pyogenes [28]) | MIC (Streptococcus pneumoniae [29]) [µg/mL] | Ratio (Staphylococcus aureus [30]) | further results
1 | CC[C@H]1OC(=O)[C@H](C)C(=O)[C@H](C)[C@@H](O[C@@H]2O[C@H](C)C[C@H](N(C)C)[C@H]2O)[C@](C)(OC)C[C@@H](C)C(=O)[C@H](C)[C@H]2N(CCCCn3cnc(-c4cccnc4)c3)C(=O)O[C@]12C [TELITHROMYCIN] | >=4 - 8 | 4 | 0.5 (≈ 0.616 µM) | 1 to 2 (≈ 1.23 to 2.46 µM) | 0.031 to 0.125 (≈ 0.0382 to 0.154 µM) | 0.125 (≈ 0.154 µM) | 1 - 4 | 0.25 (≈ 0.308 µM) | 0.13 to 0.5 (≈ 0.16 to 0.616 µM) | 1 to 4 (≈ 1.23 to 4.93 µM) | > 256 | > 256 | 0.25 to 1 (≈ 0.308 to 1.23 µM) | 4 - 8 | 0.031 to 0.062 (≈ 0.0382 to 0.0764 µM) | 4 - 8 | – | – | Activity (Streptococcus pyogenes [1]): inactive; MIC [3]: 0.125 µg/mL (≈ 0.154 µM); MIC (Streptococcus pneumoniae [4]): ≤ 0.032 µg/mL; Activity (Streptococcus pyogenes [8]): Active; MIC (Staphylococcus aureus [9]): 0.125 µg/mL (≈ 0.154 µM); MIC (Staphylococcus aureus [17]): > 256 µg/mL; MIC (Streptococcus pyogenes [18]): 32 µg/mL (≈ 39.4 µM); MIC (Staphylococcus aureus [19]): 0.125 µg/mL (≈ 0.154 µM); Activity (Streptococcus pneumoniae [21]): Active; Activity (Streptococcus pneumoniae [23]): 3 log10CFU; MIC (Staphylococcus aureus [24]): 0.125 µg/mL (≈ 0.154 µM); MIC (Streptococcus pyogenes [27]): ≤ 0.032 µg/mL
2 | CC[C@H]1OC(=O)[C@H](C)[C@@H](OCC#Cc2ccc(C(=O)c3ccccc3)s2)[C@H](C)[C@@H](O[C@@H]2O[C@H](C)C[C@H](N(C)C)[C@H]2O)[C@](C)(OC)C[C@@H](C)/C(=N\OC)[C@H](C)[C@H]2OC(=O)O[C@@]21C | – | 2 | 16 (≈ 18.4 µM) | > 256 | 16 (≈ 18.4 µM) | 8 (≈ 9.21 µM) | 2 | > 256 | 8 (≈ 9.21 µM) | 8 (≈ 9.21 µM) | 32 (≈ 36.8 µM) | > 256 | 4 (≈ 4.6 µM) | – | 4 (≈ 4.6 µM) | 2 | 8 (≈ 9.21 µM) | >8 | –
3 | CC[C@H]1OC(=O)[C@H](C)[C@@H](OC(=O)CCNCCCc2ccc(-n3ccnc3)cc2)[C@H](C)[C@@H](O[C@@H]2O[C@H](C)C[C@H](N(C)C)[C@H]2O)[C@](C)(OC)C[C@@H](C)/C(=N\OC)[C@H](C)[C@H]2OC(=O)O[C@@]21C | 2 | – | – | 128 (≈ 142 µM) | 4 (≈ 4.44 µM) | – | 2 | 64 (≈ 71.1 µM) | 32 (≈ 35.6 µM) | 8 (≈ 8.89 µM) | 64 (≈ 71.1 µM) | > 256 | 4 (≈ 4.44 µM) | – | 16 (≈ 17.8 µM) | 2 | 2 (≈ 2.22 µM) | >4 | MBC (Haemophilus influenzae [31]): 256 µg/mL (≈ 284 µM); Ratio (Haemophilus influenzae [32]): 1; MIC (Haemophilus influenzae [33]): 256 µg/mL (≈ 284 µM)
4 | CC[C@H]1OC(=O)[C@H](C)[C@@H](OCC#Cc2ccc(OCc3ccccc3)cc2)[C@H](C)[C@@H](O[C@@H]2O[C@H](C)C[C@H](N(C)C)[C@H]2O)[C@](C)(OC)C[C@@H](C)/C(=N\OC)[C@H](C)[C@H]2OC(=O)O[C@@]21C | – | 1 | 8 (≈ 9.25 µM) | > 256 | 32 (≈ 37 µM) | 8 (≈ 9.25 µM) | 4 | > 256 | 8 (≈ 9.25 µM) | 16 (≈ 18.5 µM) | 32 (≈ 37 µM) | 256 (≈ 296 µM) | 8 (≈ 9.25 µM) | 2 | 4 (≈ 4.62 µM) | 2 | 8 (≈ 9.25 µM) | 8 | –
